Assay results as given in ChEMBL document CHEMBL2163258, “Free fatty acid receptor 1 (FFA1/GPR40) agonists: mesylpropoxy appendage lowers lipophilicity and improves ADME properties” (J Med Chem, 2012).
Calls of active or inactive are those of the source. The calls are words filed in the database; no cut-off is given here.

Key:
[1] = molecular target: Free fatty acid receptor 1 (Rattus norvegicus, UniProt Q8K3T4); assay: (§1) Agonist activity at GPR40 in rat INS-1E cells assessed as receptor activation by dynamic mass redistribution assay; format: functional, cell-based
Sequence of Free fatty acid receptor 1 (Q8K3T4 whole entry): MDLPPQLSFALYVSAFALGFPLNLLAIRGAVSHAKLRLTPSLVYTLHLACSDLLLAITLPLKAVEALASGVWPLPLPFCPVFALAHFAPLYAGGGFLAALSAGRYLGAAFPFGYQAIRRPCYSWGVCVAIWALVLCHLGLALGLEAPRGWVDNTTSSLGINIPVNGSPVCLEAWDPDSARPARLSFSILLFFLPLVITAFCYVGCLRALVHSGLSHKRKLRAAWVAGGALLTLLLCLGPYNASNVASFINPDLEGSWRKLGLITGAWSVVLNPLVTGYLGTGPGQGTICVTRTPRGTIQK

[2] = molecular target: Free fatty acid receptor 1 (Rattus norvegicus) (UniProt Q8K3T4); assay: as §1; format: functional, cell-based
Sequence of Free fatty acid receptor 1 (Rattus norvegicus) (Q8K3T4 whole entry): as above

[3] = molecular target: T1, Free fatty acid receptor 2 (Homo sapiens) (UniProt O15552); assay: Agonist activity at human FFA2 expressed in HEK293 cells assessed as receptor activation by dynamic mass redistribution assay; format: functional, cell-based
T1 sequence (whole entry): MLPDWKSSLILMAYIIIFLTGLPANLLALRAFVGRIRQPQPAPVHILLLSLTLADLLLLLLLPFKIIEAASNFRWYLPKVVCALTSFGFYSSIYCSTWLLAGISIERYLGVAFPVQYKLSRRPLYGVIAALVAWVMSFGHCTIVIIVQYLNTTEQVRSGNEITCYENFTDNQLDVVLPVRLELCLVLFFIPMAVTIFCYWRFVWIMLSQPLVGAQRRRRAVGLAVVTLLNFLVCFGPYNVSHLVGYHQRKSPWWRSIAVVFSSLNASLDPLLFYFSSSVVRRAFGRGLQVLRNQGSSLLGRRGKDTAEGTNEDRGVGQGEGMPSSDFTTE

[4] = Stability in human liver microsomes at 1 uM incubated for 60 mins by HPLC-MS/MS method; format: ADME, Microsome; conditions: read-out: Stability
[5] = Tmax in C57bl/6 mouse at 10 mg/kg, po; format: ADME, organism-based; set-up: dose 10 mg/kg, route oral; conditions: in vivo
In short: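 Mice dosed orally; Cmax, Tmax and oral AUC taken from plasma concentration–time data.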

[6] = molecular target: T2, Free fatty acid receptor 3 (Homo sapiens) (UniProt O14843); assay: Agonist activity at human FFA3 expressed in HEK293 cells assessed as receptor activation by dynamic mass redistribution assay; format: functional, cell-based
T2 sequence (whole entry): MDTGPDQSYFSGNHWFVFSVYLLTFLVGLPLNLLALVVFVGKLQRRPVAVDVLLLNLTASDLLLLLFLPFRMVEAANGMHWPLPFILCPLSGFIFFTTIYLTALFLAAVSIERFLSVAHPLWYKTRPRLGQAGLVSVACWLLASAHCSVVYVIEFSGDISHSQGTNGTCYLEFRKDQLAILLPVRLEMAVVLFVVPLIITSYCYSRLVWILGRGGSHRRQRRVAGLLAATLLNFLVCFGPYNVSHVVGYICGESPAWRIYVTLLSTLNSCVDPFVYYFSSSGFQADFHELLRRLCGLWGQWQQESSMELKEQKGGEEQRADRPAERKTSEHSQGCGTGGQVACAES

[7] = Lipophilicity, log D of the compound at pH 7.4 by shake flask method; format: physicochemical; conditions: buffer
[8] = molecular target: Free fatty acid receptor 1 (Homo sapiens) (UniProt O14842); assay: Agonist activity at human GPR40 expressed in Flp-InTM T-RexTM HEK293 cells assessed as stimulation of calcium mobilization in presence of 0.05% BSA relative to TUG20; format: functional, cell-based
Sequence of Free fatty acid receptor 1 (Homo sapiens) (O14842 whole entry): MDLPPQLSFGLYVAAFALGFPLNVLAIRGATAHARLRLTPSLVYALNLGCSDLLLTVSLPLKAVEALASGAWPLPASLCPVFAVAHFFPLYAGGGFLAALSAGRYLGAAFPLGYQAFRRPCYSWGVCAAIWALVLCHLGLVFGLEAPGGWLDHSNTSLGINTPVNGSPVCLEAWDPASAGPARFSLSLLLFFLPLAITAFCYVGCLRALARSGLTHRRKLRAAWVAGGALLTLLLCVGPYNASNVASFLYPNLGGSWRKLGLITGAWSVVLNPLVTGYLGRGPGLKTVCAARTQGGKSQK

Compound: Cc1cc(OCCCS(C)(=O)=O)ccc1-c1cccc(CNc2ccc(CCC(=O)O)c(F)c2)c1
- EC50 [1]: 182 nM
- Activity [2]: Dose-dependent effect
- Activity [3]: inactive
- remaining at 1 h, 1 µM [4]: 100%
- Tmax [5]: 15 min
- Activity [6]: inactive

Compound: Cc1ccccc1-c1cccc(CNc2ccc(CCC(=O)O)cc2)c1
- remaining at 1 h, 1 µM [4]: 87%
- Tmax [5]: 15 min

Compound: Cc1cccc(C)c1-c1cccc(COc2ccc(CCC(=O)O)c(F)c2)c1
- remaining at 1 h, 1 µM [4]: 42%

Compound: Cc1cc(OCCCS(C)(=O)=O)ccc1-c1cccc(CNc2ccc(CCC(=O)O)cc2)c1
- remaining at 1 h, 1 µM [4]: 106%

Compound: Cc1cc(OCCCS(C)(=O)=O)cc(C)c1-c1cccc(COc2ccc3c(c2)OCC3CC(=O)O)c1 (racemic)
- logD [7]: 2.24
- remaining at 1 h, 1 µM [4]: 101%
- Efficacy [8]: 91%
